Experiments:
Cannabinoid receptor 1 [1] = target: T1, Cannabinoid receptor 1 (Homo sapiens, UniProt P21554); test: Allosteric antagonist activity at human CB1 receptor expressed in CHO-RD-HGA16 cells overexpressing Galpha16 assessed as inhibition of CP55940-stimulated calcium mobilization incubated for 15 mins FLIPR assay; type: functional, cell-based
Cannabinoid receptor 1 [2] = target: T1, Cannabinoid receptor 1; test: Allosteric antagonist activity against human CB1 receptor expressed in HEK293 cells membrane measured after 60 mins by [35S]GTPgammaS binding assay; type: functional, cell membranes
Outline: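 Membranes from HEK293 cells expressing hCB1 are used in assay buffer (50 mM Tris, 3 mM MgCl2, 0.2 mM EGTA, 100 mM NaCl, 1 mg/ml BSA, pH 7.4). They are preincubated 10 min, then incubated 60 min at 30 °C with 30 μM GDP, 0.1 nM [35S]GTPγS, 100 nM CP55,940 and serially diluted compound (0.1% DMSO final). Nonspecific binding is set with 30 μM unlabeled GTPγS. Reactions are filtered. Data are normalized to CP55,940 alone and fitted by 3-parameter regression; mean of ≥3 experiments in duplicate.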

Cannabinoid receptor 1 [3] = target: T1, Cannabinoid receptor 1; test: Agonist activity at human CB1 receptor CP55940-stimulated calcium mobilization at 10 uM incubated for 15 mins FLIPR assay relative to control; type: functional
[4] = target: Cannabinoid receptor 2 (Homo sapiens) (UniProt P34972); test: Agonist activity at human CB2 receptor CP55940-stimulated calcium mobilization at 10 uM incubated for 15 mins FLIPR assay relative to control; type: functional
Outline: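 CB2 agonist screen in CHO-RD-HGA16 cells stably expressing human CB2, loaded with Calcium 5 dye for 45 min at 37 °C. Cells were pretreated 15 min with vehicle, then the test compound was added at a single concentration. Fluorescence was read on FLIPR every 1 s for 90 s (485/525 nm). Response is expressed as % of CP55,940 Emax.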

[5] = target: Cannabinoid receptor 2 (Homo sapiens) (UniProt P34972); test: Antagonist activity at human CB2 receptor CP55940-stimulated calcium mobilization incubated for 15 mins FLIPR assay; type: functional; set-up: concentration or dose not given beside the values
Outline: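 CB2 antagonist screen in human CB2 CHO-RD-HGA16 cells loaded with Calcium 5 dye. Cells were pretreated 15 min at 37 °C with the test compound at a single concentration (10 μM), then challenged with CP55,940 at its EC80 during the FLIPR read (90 s, 485/525 nm). Response is expressed as % inhibition of the CP55,940 EC80 signal.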

Cannabinoid receptor 1 [6] = target: T1, Cannabinoid receptor 1; test: Antagonist activity at N-terminal tagged human CB1 receptor transfected with HEK293 cells assessed as forskolin-stimulated cAMP level in presence of CP55940 by BRET assay; type: functional, cell-based
Outline: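 HEK293 cells stably expressing hCB1 (3HA-tagged at Otago, untagged at RTI) are transiently transfected with the CAMYEL BRET cAMP sensor. Cells are serum-starved 30 min and given 5 μM coelenterazine H final. Compound dilutions are added together with 5 μM forskolin and 1 μM CP55,940. BRET (460/535) is read for about 20 min at 37 °C.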

Cannabinoid receptor 1 [7] = target: Cannabinoid receptor 1 (Mus musculus, UniProt P47746); test: Allosteric antagonist activity against mouse CB1 receptor in cerebellar membranes measured after 60 mins by [35S]GTPgammaS binding assay
[8] = Metabolic stability in rat liver microsomes assessed as half life in presence of NADPH measured upto 45 mins by LC-MS/MS analysis; type: ADME, Microsome; settings: 0.75 h
Outline: (§1)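 Rat liver microsomes (0.5 mg/mL protein) in 100 mM potassium phosphate, pH 7.4, at 37 °C with 1 mM NADPH. Samples were taken at 0, 5, 15, 30 and 45 min, quenched with acetonitrile and analysed by LC/MS/MS. Half-life and clearance were derived from two independent experiments in duplicate.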

[9] = Metabolic stability in rat liver microsomes assessed as clearance in presence of NADPH measured upto 45 mins by LC-MS/MS analysis; type: ADME, Microsome; settings: 0.75 h; outline: as §1

Chain of Cannabinoid receptor 2 (Homo sapiens) (P34972 whole entry): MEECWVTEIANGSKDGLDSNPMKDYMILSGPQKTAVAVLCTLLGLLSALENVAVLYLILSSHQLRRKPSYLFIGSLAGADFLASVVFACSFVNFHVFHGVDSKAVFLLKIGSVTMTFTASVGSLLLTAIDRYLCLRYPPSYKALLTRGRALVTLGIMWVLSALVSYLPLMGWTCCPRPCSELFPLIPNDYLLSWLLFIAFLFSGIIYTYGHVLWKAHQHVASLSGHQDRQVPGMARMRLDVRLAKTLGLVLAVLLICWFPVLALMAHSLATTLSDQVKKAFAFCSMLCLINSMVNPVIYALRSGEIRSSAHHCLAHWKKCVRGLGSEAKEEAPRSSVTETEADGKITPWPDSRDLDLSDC
Chain of Cannabinoid receptor 1 (Mus musculus, UniProt P47746) (P47746 whole entry): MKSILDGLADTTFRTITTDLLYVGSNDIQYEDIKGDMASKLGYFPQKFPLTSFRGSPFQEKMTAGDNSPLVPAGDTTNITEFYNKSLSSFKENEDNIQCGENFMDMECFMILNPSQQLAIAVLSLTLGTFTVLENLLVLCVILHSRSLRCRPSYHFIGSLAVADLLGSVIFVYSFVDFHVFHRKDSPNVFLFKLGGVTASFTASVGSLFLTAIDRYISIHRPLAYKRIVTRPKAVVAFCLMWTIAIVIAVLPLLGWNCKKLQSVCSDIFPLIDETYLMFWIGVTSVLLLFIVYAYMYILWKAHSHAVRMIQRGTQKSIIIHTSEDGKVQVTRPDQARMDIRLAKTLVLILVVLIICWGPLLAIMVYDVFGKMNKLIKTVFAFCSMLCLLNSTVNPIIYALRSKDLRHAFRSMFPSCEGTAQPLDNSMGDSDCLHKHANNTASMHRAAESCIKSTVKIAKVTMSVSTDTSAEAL
T1 sequence (P21554 whole entry): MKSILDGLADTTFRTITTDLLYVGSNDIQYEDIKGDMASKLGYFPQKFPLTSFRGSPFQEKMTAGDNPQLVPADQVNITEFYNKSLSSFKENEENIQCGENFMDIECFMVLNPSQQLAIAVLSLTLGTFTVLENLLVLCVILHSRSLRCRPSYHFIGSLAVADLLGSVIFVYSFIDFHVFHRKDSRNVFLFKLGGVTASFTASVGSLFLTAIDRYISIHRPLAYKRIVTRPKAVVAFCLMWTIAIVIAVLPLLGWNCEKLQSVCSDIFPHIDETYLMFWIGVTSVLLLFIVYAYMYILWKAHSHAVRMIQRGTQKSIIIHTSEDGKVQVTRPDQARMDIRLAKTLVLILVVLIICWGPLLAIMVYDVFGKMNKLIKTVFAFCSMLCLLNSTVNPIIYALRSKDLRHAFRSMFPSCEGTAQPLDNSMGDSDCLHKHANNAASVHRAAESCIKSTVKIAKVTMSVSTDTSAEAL

CC(C)(C)c1ccc(CCNC(=O)Nc2ccc(Cl)cc2)cc1
IC50 (Cannabinoid receptor 1 [1]): 537 nM
IC50 (Cannabinoid receptor 1 [2]): > 10000 nM
Emax (Cannabinoid receptor 1 [3]): < 30%
Emax [4]: < 20%
Activity [5]: < 35%
IC50 (Cannabinoid receptor 1 [6]): > 10000 nM
IC50 (Cannabinoid receptor 1 [7]): > 10000 nM

O=C(NCCc1ccc(N2CCCCC2)cc1)Nc1ccc(Cl)cc1
IC50 (Cannabinoid receptor 1 [1]): 912 nM
Emax [4]: < 20%
Activity [5]: < 35%

O=C(NCCc1cccc(F)c1)Nc1ccc(Cl)cc1
IC50 (Cannabinoid receptor 1 [1]): 51.3 nM
IC50 (Cannabinoid receptor 1 [2]): 6760 nM
Emax (Cannabinoid receptor 1 [3]): < 30%
Emax [4]: < 20%
Activity [5]: < 35%
IC50 (Cannabinoid receptor 1 [6]): 1350 nM

CS(=O)(=O)c1ccc(CCNC(=O)Nc2ccc(Cl)cc2)cc1
IC50 (Cannabinoid receptor 1 [1]): > 10000 nM
Emax (Cannabinoid receptor 1 [3]): < 30%
Emax [4]: < 20%
Activity [5]: < 35%

O=C(NCCc1ccccc1F)Nc1ccc(Cl)cc1
IC50 (Cannabinoid receptor 1 [1]): 170 nM
Emax (Cannabinoid receptor 1 [3]): < 30%
Emax [4]: < 20%
Activity [5]: < 35%

O=C(NCCc1ccc(Cl)cc1)Nc1ccc(Cl)cc1
IC50 (Cannabinoid receptor 1 [1]): 162 nM
Emax (Cannabinoid receptor 1 [3]): < 30%
Emax [4]: < 20%
Activity [5]: < 35%

Cc1ccc(CCNC(=O)Nc2ccc(Cl)cc2)cc1C
IC50 (Cannabinoid receptor 1 [1]): 47.9 nM
IC50 (Cannabinoid receptor 1 [2]): 2570 nM
Emax [4]: < 20%
Activity [5]: < 35%
IC50 (Cannabinoid receptor 1 [6]): 1150 nM

Cc1cccc(CCNC(=O)Nc2ccc(Cl)cc2)c1
t1/2 [8]: 13.7 min
CLH [9]: 102 µL/min/mg
IC50 (Cannabinoid receptor 1 [1]): 41.7 nM
IC50 (Cannabinoid receptor 1 [2]): 3020 nM
Emax (Cannabinoid receptor 1 [3]): < 30%
Emax [4]: < 20%
Activity [5]: < 35%
IC50 (Cannabinoid receptor 1 [6]): 912 nM

O=C(NCCc1ccc(F)cc1)Nc1ccc(Cl)cc1
IC50 (Cannabinoid receptor 1 [1]): 105 nM
IC50 (Cannabinoid receptor 1 [2]): 4370 nM
Emax (Cannabinoid receptor 1 [3]): < 30%
Emax [4]: < 20%
Activity [5]: < 35%
IC50 (Cannabinoid receptor 1 [6]): 1700 nM
IC50 (Cannabinoid receptor 1 [7]): 891 nM

O=C(NCCc1cccc(Br)c1)Nc1ccc(Cl)cc1
IC50 (Cannabinoid receptor 1 [1]): 32.4 nM
IC50 (Cannabinoid receptor 1 [2]): 3470 nM
Emax [4]: < 20%
Activity [5]: < 35%
IC50 (Cannabinoid receptor 1 [6]): 724 nM

O=C(NCCc1ccc(Cl)cc1Cl)Nc1ccc(Cl)cc1
IC50 (Cannabinoid receptor 1 [1]): 166 nM
Emax (Cannabinoid receptor 1 [3]): < 30%
Emax [4]: < 20%
Activity [5]: < 35%

CN(C)c1cccc(CCNC(=O)Nc2ccc(Cl)cc2)c1
IC50 (Cannabinoid receptor 1 [1]): 1620 nM
Emax (Cannabinoid receptor 1 [3]): < 30%
Emax [4]: < 20%
Activity [5]: < 35%

O=C(NCCc1ccccc1C(F)(F)F)Nc1ccc(Cl)cc1
IC50 (Cannabinoid receptor 1 [1]): 126 nM
IC50 (Cannabinoid receptor 1 [2]): 4270 nM
Emax (Cannabinoid receptor 1 [3]): < 30%
Emax [4]: < 20%
Activity [5]: < 35%
IC50 (Cannabinoid receptor 1 [6]): 3240 nM

O=C(NCCc1cc(Cl)cc(Cl)c1)Nc1ccc(Cl)cc1
IC50 (Cannabinoid receptor 1 [1]): 24 nM
IC50 (Cannabinoid receptor 1 [2]): 1740 nM
Emax [4]: < 20%
Activity [5]: < 35%
IC50 (Cannabinoid receptor 1 [6]): 4370 nM

COc1ccc(CCNC(=O)Nc2ccc(Cl)cc2)cc1OC
IC50 (Cannabinoid receptor 1 [1]): 1780 nM
IC50 (Cannabinoid receptor 1 [2]): > 10000 nM
Emax (Cannabinoid receptor 1 [3]): < 30%
Emax [4]: < 20%
Activity [5]: < 35%
IC50 (Cannabinoid receptor 1 [6]): > 10000 nM

Cc1cc(C)cc(CCNC(=O)Nc2ccc(Cl)cc2)c1
IC50 (Cannabinoid receptor 1 [1]): 28.8 nM
IC50 (Cannabinoid receptor 1 [2]): 6610 nM
Emax [4]: < 20%
Activity [5]: < 35%
IC50 (Cannabinoid receptor 1 [6]): 6610 nM

O=C(NCCc1c(F)cccc1Cl)Nc1ccc(Cl)cc1
IC50 (Cannabinoid receptor 1 [1]): 398 nM
Emax (Cannabinoid receptor 1 [3]): < 30%
Emax [4]: < 20%
Activity [5]: < 35%

O=C(NCCc1cccc(OC(F)(F)F)c1)Nc1ccc(Cl)cc1
IC50 (Cannabinoid receptor 1 [1]): 93.3 nM
IC50 (Cannabinoid receptor 1 [2]): 7940 nM
Emax [4]: < 20%
Activity [5]: < 35%
IC50 (Cannabinoid receptor 1 [6]): 10700 nM

Cc1ccc(CCNC(=O)Nc2ccc(Cl)cc2)cc1
IC50 (Cannabinoid receptor 1 [1]): 135 nM
IC50 (Cannabinoid receptor 1 [2]): 13800 nM
Emax (Cannabinoid receptor 1 [3]): < 30%
Emax [4]: < 20%
Activity [5]: < 35%
IC50 (Cannabinoid receptor 1 [6]): 2040 nM

CN(C)c1ccc(CCNC(=O)Nc2ccc(Cl)cc2)cc1
IC50 (Cannabinoid receptor 1 [1]): 257 nM
Emax (Cannabinoid receptor 1 [3]): < 30%
Emax [4]: < 20%
Activity [5]: < 35%

O=C(NCCc1cccc(C(F)(F)F)c1)Nc1ccc(Cl)cc1
t1/2 [8]: 15.5 min
CLH [9]: 90 µL/min/mg
IC50 (Cannabinoid receptor 1 [1]): 28.8 nM
IC50 (Cannabinoid receptor 1 [2]): 1290 nM
Emax (Cannabinoid receptor 1 [3]): < 30%
Emax [4]: < 20%
Activity [5]: < 35%
IC50 (Cannabinoid receptor 1 [6]): 676 nM

O=C(NCCc1c(F)cc(F)cc1F)Nc1ccc(Cl)cc1
IC50 (Cannabinoid receptor 1 [1]): 79.4 nM
Emax (Cannabinoid receptor 1 [3]): < 30%
Emax [4]: < 20%
Activity [5]: < 35%

O=C(NCCc1ccc(C(F)(F)F)cc1)Nc1ccc(Cl)cc1
IC50 (Cannabinoid receptor 1 [1]): 178 nM
Emax (Cannabinoid receptor 1 [3]): < 30%
Emax [4]: < 20%
Activity [5]: < 35%

O=C(NCCc1ccccc1Cl)Nc1ccc(Cl)cc1
IC50 (Cannabinoid receptor 1 [1]): 229 nM
Emax (Cannabinoid receptor 1 [3]): < 30%
Emax [4]: < 20%
Activity [5]: < 35%

O=C(NCCc1ccc(-c2ccccc2)cc1)Nc1ccc(Cl)cc1
IC50 (Cannabinoid receptor 1 [1]): 871 nM
Emax (Cannabinoid receptor 1 [3]): < 30%
Emax [4]: < 20%
Activity [5]: < 35%

COc1cc(CCNC(=O)Nc2ccc(Cl)cc2)cc(OC)c1
IC50 (Cannabinoid receptor 1 [1]): 1070 nM
Emax (Cannabinoid receptor 1 [3]): < 30%
Emax [4]: < 20%
Activity [5]: < 35%

O=C(NCCc1ccc([N+](=O)[O-])cc1)Nc1ccc(Cl)cc1
IC50 (Cannabinoid receptor 1 [1]): 85.1 nM
IC50 (Cannabinoid receptor 1 [2]): 2950 nM
Emax (Cannabinoid receptor 1 [3]): < 30%
Emax [4]: < 20%
Activity [5]: < 35%
IC50 (Cannabinoid receptor 1 [6]): 1780 nM

O=C(NCCc1c(F)c(F)c(F)c(F)c1F)Nc1ccc(Cl)cc1
IC50 (Cannabinoid receptor 1 [1]): 32.4 nM
Emax (Cannabinoid receptor 1 [3]): < 30%
Emax [4]: < 20%
Activity [5]: < 35%

COc1cc(CCNC(=O)Nc2ccc(Cl)cc2)ccc1O
IC50 (Cannabinoid receptor 1 [1]): > 10000 nM
Emax (Cannabinoid receptor 1 [3]): < 30%
Emax [4]: < 20%
Activity [5]: < 35%

COc1ccc(CCNC(=O)Nc2ccc(Cl)cc2)cc1
IC50 (Cannabinoid receptor 1 [1]): 214 nM
IC50 (Cannabinoid receptor 1 [2]): 5620 nM
Emax (Cannabinoid receptor 1 [3]): < 30%
Emax [4]: < 20%
Activity [5]: < 35%
IC50 (Cannabinoid receptor 1 [6]): 4170 nM
IC50 (Cannabinoid receptor 1 [7]): 3720 nM

O=C(NCCc1ccccc1)Nc1ccc(Cl)cc1
IC50 (Cannabinoid receptor 1 [1]): 186 nM
IC50 (Cannabinoid receptor 1 [2]): 6760 nM
Emax [4]: < 20%
Activity [5]: < 35%
IC50 (Cannabinoid receptor 1 [6]): 3470 nM

COc1cccc(CCNC(=O)Nc2ccc(Cl)cc2)c1
IC50 (Cannabinoid receptor 1 [1]): 447 nM
IC50 (Cannabinoid receptor 1 [2]): 12300 nM
Emax (Cannabinoid receptor 1 [3]): < 30%
Emax [4]: < 20%
Activity [5]: < 35%
IC50 (Cannabinoid receptor 1 [6]): 7760 nM

O=C(NCCc1ccc(O)cc1)Nc1ccc(Cl)cc1
IC50 (Cannabinoid receptor 1 [1]): > 10000 nM
Emax (Cannabinoid receptor 1 [3]): < 30%
Emax [4]: < 20%
Activity [5]: < 35%

O=C(NCCc1ccc(Br)cc1)Nc1ccc(Cl)cc1
IC50 (Cannabinoid receptor 1 [1]): 148 nM
Emax (Cannabinoid receptor 1 [3]): < 30%
Emax [4]: < 20%
Activity [5]: < 35%

N#Cc1ccc(CCNC(=O)Nc2ccc(Cl)cc2)cc1
IC50 (Cannabinoid receptor 1 [1]): 437 nM
Emax (Cannabinoid receptor 1 [3]): < 30%
Emax [4]: < 20%
Activity [5]: < 35%

N#Cc1cccc(CCNC(=O)Nc2ccc(Cl)cc2)c1
IC50 (Cannabinoid receptor 1 [1]): 145 nM
IC50 (Cannabinoid receptor 1 [2]): 832 nM
Emax [4]: < 20%
Activity [5]: < 35%
IC50 (Cannabinoid receptor 1 [6]): 871 nM

COc1ccccc1CCNC(=O)Nc1ccc(Cl)cc1
IC50 (Cannabinoid receptor 1 [1]): 1580 nM
Emax (Cannabinoid receptor 1 [3]): < 30%
Emax [4]: < 20%
Activity [5]: < 35%
